Measured values published in ChEMBL document CHEMBL1147069, “Gambogic amide, a selective agonist for TrkA receptor that possesses robust neurotrophic activity, prevents neuronal cell death” (Proc Natl Acad Sci U S A, 2007).
Activity calls are given as the source filed them.

Columns and labels:
SN56 = assay: Suppression of staurosporine-initiated apoptosis in mouse SN56 cells at 0.5 uM; assay type: functional, cell-based
Outline: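 Murine SN56 basal forebrain cells and their rat-TrkA stably transfected line T17 (DMEM, 1 mM pyruvate, 10% FBS; T17 with 300 μg/ml G418). Cells were preincubated with 0.5 μM compound, then given 1 μM staurosporine for 9 h. Apoptosis was read with the caspase-3-activated dye MR(DEVD)2 (10 μM, last hour) plus Hoechst counterstain after fixation. Three independent experiments, mean ± SD.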

[1] = molecular target: High affinity nerve growth factor receptor (Rattus norvegicus) (UniProt P35739); assay: Induction of TrkA phosphorylation in rat hippocampal neurons at 0.5 uM after 30 mins; assay type: tissue-based; details: Hippocampus
Chain of High affinity nerve growth factor receptor (Rattus norvegicus) (P35739 whole entry): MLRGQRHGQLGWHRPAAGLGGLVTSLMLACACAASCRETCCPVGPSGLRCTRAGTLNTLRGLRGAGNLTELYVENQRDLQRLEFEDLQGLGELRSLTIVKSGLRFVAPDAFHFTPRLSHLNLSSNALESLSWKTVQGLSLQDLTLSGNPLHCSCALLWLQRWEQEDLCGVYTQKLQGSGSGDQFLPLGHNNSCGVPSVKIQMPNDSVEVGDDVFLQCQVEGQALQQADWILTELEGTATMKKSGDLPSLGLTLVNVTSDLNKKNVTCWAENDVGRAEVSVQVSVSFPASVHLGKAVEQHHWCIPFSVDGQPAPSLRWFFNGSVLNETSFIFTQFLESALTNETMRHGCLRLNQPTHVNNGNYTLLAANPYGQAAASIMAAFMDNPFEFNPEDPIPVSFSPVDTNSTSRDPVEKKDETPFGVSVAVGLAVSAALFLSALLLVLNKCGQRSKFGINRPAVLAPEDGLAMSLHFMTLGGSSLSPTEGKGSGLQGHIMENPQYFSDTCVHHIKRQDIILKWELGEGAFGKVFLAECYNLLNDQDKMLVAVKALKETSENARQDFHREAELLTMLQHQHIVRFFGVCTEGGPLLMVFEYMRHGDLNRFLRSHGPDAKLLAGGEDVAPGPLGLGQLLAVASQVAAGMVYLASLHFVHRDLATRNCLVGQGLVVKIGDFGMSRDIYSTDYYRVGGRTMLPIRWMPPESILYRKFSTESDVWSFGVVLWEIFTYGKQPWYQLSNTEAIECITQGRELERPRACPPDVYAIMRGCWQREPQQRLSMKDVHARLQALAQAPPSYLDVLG
Outline: (§1)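 Primary hippocampal neurons were treated with 0.5 μM compounds for 30 min; lysates were immunoblotted with anti-phospho-Trk Y490 antibody. Repeated more than three times.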

PC-12 [2] = assay: Induction of neurite outgrowth in rat PC12 cells at 0.5 uM after 5 days; assay type: functional, cell-based
Outline: (§2)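 PC12 cells were seeded at 1 × 10^4 per well on poly-L-lysine and grown 24 h, then treated with compounds (0.5 μM, or 10–50 nM in dose series) or NGF for 5 days, with medium replenished every other day. Neurites were counted as processes longer than two cell bodies. Three independent experiments.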

[3] = Suppression of staurosporine-initiated apoptosis in mouse T17 cells at 0.5 uM
TrkB-stable [4] = assay: Induction of MAPK signaling activation in TrkB-stable cells; assay type: cell-based
TrkB-stable [5] = assay: Induction of PI3K signaling activation in TrkB-stable cells; assay type: cell-based
T17 [6] = assay: Induction of MAPK phosphorylation in mouse T17 cells
[7] = molecular target: High affinity nerve growth factor receptor (Rattus norvegicus) (UniProt P35739); assay: Induction of Akt phosphorylation in rat primary hippocampal neurons; assay type: tissue-based; details: Hippocampus
Outline: (§3)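 Hippocampal neurons were given 0.5 μM compound for 5–180 min (time course), or a dose range for 30 min, with 50 ng/ml NGF for comparison. Akt phosphorylation was detected by immunoblotting with phospho-Akt (473/308) antibodies.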

T17 [8] = assay: […] in staurosporine-initiated apoptosis in mouse T17 cells at 0.5 uM
[9] = molecular target: Mitogen-activated protein kinase 1 (Homo sapiens) (UniProt P28482); assay: Induction of ERK2 phosphorylation
Chain of Mitogen-activated protein kinase 1 (Homo sapiens) (P28482 whole entry): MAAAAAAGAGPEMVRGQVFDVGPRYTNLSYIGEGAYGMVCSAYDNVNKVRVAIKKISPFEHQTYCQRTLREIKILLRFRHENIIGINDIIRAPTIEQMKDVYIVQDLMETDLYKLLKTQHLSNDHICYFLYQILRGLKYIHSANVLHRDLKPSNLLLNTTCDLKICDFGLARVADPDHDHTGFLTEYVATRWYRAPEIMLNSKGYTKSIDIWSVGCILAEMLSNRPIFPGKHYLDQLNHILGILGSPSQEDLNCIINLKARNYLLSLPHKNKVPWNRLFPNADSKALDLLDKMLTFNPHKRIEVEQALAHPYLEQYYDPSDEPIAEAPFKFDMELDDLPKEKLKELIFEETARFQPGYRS

Rattus norvegicus [10] = assay: Neuroprotective effect in rat MCAO model assessed as increase in cerebral blood flow at 2 mg/kg after 120 mins of filament withdrawal; assay type: functional, Brain
Outline: (§4)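 Adult male rats underwent 2 h transient MCAO; vehicle or 2 mg/kg was given 5 min before reperfusion onset. Relative cerebral blood flow over ipsilateral parietal cortex was measured by laser-Doppler flowmetry versus preischemic levels. Values are mean ± SD, compared by Student's t test.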

[11] = molecular target: High affinity nerve growth factor receptor (Homo sapiens) (UniProt P04629); assay: Binding affinity to recombinant GST-TrkA
Chain of High affinity nerve growth factor receptor (Homo sapiens) (P04629 33-796 limits assumed): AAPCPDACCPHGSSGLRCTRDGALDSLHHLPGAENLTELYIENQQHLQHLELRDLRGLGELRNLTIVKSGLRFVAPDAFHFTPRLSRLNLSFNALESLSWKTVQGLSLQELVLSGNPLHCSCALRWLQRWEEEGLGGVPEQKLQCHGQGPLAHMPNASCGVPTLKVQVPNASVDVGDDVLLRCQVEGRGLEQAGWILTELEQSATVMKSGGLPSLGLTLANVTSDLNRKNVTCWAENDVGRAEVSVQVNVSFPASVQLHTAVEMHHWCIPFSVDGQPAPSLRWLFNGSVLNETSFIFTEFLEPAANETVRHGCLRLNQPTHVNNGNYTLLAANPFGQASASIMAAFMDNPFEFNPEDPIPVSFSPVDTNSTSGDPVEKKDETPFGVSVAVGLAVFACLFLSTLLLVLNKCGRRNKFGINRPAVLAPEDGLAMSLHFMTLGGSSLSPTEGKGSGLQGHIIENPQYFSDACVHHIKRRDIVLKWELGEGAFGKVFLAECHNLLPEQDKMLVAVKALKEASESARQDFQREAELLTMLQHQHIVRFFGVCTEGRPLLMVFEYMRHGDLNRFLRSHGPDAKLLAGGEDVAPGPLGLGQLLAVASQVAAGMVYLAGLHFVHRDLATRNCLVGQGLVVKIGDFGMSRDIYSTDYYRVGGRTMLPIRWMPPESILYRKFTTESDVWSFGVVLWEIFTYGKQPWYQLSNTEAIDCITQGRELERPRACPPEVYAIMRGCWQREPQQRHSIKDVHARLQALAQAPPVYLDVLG
Outline: (§5)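 Recombinant GST-TrkA, GST-TrkB or GST-TrkC proteins tested in an in vitro binding assay with the compounds; experiments were repeated more than three times.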

[12] = molecular target: High affinity nerve growth factor receptor (Homo sapiens) (UniProt P04629); assay: Stimulation of TrkA dimerization co-transfected in HEK293 cells at 0.5 uM after 30 mins by immunoblotting analysis in presence of green fluorescent protein; assay type: cell-based
Outline: (§6)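 HEK293 cells were cotransfected with GFP-TrkA plus HA-TrkA or HA-TrkB, then treated with 0.5 μM compound for 30 min. GFP-TrkA was immunoprecipitated with anti-GFP and coprecipitated receptor detected by anti-HA immunoblot.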

[13] = molecular target: BDNF/NT-3 growth factors receptor (Homo sapiens) (UniProt Q16620); assay: Binding affinity to recombinant GST-TrkB; outline: as §5
Chain of BDNF/NT-3 growth factors receptor (Homo sapiens) (Q16620 32-822 limits assumed): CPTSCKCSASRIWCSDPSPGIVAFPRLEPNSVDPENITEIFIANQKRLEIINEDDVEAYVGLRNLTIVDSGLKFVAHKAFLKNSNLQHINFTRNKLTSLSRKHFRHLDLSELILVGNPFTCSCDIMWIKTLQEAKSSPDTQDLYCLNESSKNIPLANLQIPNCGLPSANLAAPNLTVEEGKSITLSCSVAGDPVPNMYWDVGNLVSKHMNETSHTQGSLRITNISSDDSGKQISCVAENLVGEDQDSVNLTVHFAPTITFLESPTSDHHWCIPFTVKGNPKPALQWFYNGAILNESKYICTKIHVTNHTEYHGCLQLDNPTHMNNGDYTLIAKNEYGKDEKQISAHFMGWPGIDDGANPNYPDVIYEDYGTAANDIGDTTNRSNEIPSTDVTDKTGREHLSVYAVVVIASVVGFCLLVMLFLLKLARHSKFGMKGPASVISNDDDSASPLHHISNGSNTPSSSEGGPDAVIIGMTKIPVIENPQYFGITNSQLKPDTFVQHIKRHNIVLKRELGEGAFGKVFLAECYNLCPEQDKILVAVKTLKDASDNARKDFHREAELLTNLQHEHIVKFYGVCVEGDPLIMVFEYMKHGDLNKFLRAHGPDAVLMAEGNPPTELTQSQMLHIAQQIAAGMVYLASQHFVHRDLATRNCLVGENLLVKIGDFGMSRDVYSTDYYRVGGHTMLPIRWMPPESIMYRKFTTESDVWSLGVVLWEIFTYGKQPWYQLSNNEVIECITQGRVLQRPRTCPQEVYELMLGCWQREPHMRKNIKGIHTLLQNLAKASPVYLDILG

[14] = molecular target: Mitogen-activated protein kinase 3 (Homo sapiens) (UniProt P27361); assay: Induction of ERK1 phosphorylation
Chain of Mitogen-activated protein kinase 3 (Homo sapiens) (P27361 whole entry): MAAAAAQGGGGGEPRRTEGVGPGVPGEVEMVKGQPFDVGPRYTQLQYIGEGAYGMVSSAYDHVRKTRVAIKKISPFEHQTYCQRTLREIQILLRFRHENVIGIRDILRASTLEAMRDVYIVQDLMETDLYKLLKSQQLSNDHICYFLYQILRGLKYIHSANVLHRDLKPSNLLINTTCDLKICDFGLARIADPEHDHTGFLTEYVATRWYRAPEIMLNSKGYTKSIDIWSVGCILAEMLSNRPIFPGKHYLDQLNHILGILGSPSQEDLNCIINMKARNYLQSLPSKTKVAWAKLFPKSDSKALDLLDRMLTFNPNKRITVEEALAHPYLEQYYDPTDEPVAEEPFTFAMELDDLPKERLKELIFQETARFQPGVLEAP

[15] = molecular target: NT-3 growth factor receptor (Homo sapiens) (UniProt Q16288); assay: Binding affinity to recombinant GST-TrkC; outline: as §5
Chain of NT-3 growth factor receptor (Homo sapiens) (Q16288 32-839 limits assumed): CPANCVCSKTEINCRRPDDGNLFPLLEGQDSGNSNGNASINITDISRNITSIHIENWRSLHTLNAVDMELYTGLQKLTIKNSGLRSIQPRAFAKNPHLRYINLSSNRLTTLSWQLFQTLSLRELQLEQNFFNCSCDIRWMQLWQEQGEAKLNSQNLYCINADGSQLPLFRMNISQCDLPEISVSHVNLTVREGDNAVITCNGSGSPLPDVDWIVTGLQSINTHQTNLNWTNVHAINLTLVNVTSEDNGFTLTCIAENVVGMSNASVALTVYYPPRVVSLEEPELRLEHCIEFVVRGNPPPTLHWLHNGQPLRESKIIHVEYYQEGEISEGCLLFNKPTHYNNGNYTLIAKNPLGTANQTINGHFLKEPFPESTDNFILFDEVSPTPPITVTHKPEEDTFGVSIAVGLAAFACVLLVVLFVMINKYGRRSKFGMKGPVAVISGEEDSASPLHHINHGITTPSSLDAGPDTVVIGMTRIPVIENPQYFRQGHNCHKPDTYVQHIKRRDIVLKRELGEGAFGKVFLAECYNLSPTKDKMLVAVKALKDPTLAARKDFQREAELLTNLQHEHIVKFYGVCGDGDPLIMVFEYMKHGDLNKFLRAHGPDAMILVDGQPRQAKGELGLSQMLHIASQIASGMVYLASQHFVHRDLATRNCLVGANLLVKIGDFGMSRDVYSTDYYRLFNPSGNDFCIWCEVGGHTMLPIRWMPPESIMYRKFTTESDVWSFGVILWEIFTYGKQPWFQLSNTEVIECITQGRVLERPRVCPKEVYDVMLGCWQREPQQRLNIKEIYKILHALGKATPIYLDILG

Hippocampal neurone [16] = assay: Neuroprotective effect in glutamate-induced cell death in rat hippocampal neurons after 30 mins; assay type: functional, tissue-based; details: Hippocampus
Outline: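 Primary hippocampal neurons were pretreated with compounds for 30 min, then exposed to 50 μM glutamate for 16 h. Apoptosis was quantified with the MR(DEVD)2 caspase-3 dye; NGF served as positive control. Three independent experiments, mean ± SD.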

Rattus norvegicus [17] = assay: Neuroprotective effect in rat MCAO model assessed as decrease in cerebral blood flow at 2 mg/kg within 5 mins; assay type: functional, Brain; design: scale not given: the % may be the effect or the level left; outline: as §4
[18] = molecular target: Mitogen-activated protein kinase 1 (Mus musculus) (UniProt P63085); assay: Induction of ERK2 phosphorylation in mouse T17 cells
[19] = molecular target: Receptor tyrosine-protein kinase erbB-3 (Homo sapiens) (UniProt P21860); assay: Binding affinity to ErbB3
[20] = molecular target: High affinity nerve growth factor receptor (Rattus norvegicus) (UniProt P35739); assay: Induction of Akt phosphorylation in rat primary hippocampal neurons at 0.5 uM; details: Hippocampus, TDE = time-dependent effect; outline: as §3
[21] = molecular target: Mitogen-activated protein kinase 3 (Mus musculus) (UniProt Q63844); assay: Induction of ERK1 phosphorylation in mouse T17 cells
Chain of Mitogen-activated protein kinase 3 (Mus musculus) (Q63844 whole entry, looked up): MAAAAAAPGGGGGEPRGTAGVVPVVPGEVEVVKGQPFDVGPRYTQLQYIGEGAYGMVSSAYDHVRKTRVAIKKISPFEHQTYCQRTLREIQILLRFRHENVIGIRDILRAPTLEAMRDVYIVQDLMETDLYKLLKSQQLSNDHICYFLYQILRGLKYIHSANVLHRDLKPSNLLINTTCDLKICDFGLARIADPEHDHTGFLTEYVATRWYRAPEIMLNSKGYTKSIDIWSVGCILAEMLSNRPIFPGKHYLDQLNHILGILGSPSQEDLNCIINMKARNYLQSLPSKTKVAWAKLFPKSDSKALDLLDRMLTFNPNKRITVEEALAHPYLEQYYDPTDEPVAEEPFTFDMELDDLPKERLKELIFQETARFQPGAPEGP

[22] = molecular target: Tumor necrosis factor receptor superfamily member 16 (Homo sapiens) (UniProt P08138); assay: Binding affinity to p75NTR
Chain of Tumor necrosis factor receptor superfamily member 16 (Homo sapiens) (P08138 whole entry): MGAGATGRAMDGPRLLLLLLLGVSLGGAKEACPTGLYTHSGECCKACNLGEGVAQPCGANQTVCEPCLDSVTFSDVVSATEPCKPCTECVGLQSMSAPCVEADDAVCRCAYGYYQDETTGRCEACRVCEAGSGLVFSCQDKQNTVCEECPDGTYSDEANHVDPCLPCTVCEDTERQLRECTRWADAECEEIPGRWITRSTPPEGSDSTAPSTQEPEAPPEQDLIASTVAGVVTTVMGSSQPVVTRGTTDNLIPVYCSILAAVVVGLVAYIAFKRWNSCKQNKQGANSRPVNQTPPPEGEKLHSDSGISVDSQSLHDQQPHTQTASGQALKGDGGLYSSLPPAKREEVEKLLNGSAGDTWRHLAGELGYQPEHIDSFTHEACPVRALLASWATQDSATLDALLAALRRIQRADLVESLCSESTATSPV

Mus musculus [23] = assay: Neuroprotective effect on C57BL/6 mouse hippocampal CA1 region assessed as decrease in kainic acid-induced neuronal cell death at 2 mg/kg, sc after 5 days; assay type: functional; design: scale not given: the % may be the effect or the level left; details: route subcutaneous
Outline: (§7)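 C57BL/6 mice were given 2 mg/kg s.c., followed by 25 mg/kg kainic acid. After 5 days, mice were perfused and 5 μm brain sections cut. Hippocampal apoptosis was quantified by TUNEL with DAPI counterstain.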

PC-12 [24] = assay: Blockade of induction of neurite outgrowth in rat PC12 cells in presence of K252a; assay type: functional, cell-based
[25] = molecular target: Epidermal growth factor receptor (Homo sapiens) (UniProt P00533); assay: Binding affinity to EGFR
[26] = molecular target: BDNF/NT-3 growth factors receptor (Homo sapiens) (UniProt Q16620); assay: Binding affinity to TrkB
[27] = molecular target: High affinity nerve growth factor receptor (Homo sapiens) (UniProt P04629); assay: Binding affinity to TrkA
Outline: (§8)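 GFP-tagged TrkA (wild-type or kinase-dead) expressed in transfected HEK293 cells; lysates bound to gambogic amide immobilised on Affi-Gel 102 through an amide bond. For Kd, TrkA-loaded beads were competed with increasing free compound. After extensive washing, bead-bound protein was immunoblotted with anti-GFP and quantitated densitometrically.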

[28] = molecular target: BDNF/NT-3 growth factors receptor (Homo sapiens) (UniProt Q16620); assay: Induction of TrkB tyrosine phosphorylation in transfected HEK293 cells; assay type: cell-based
PC-12 [29] = assay: Induction of neurite outgrowth in rat PC12 cells; assay type: functional, cell-based; outline: as §2
[30] = molecular target: High affinity nerve growth factor receptor (Homo sapiens) (UniProt P04629); assay: Binding affinity to TrkA kinase; outline: as §8
Hippocampal neurone [31] = assay: Neuroprotective effect in oxygen-glucose deprivation triggered cell death in rat hippocampal neurons after 30 mins; assay type: functional, tissue-based; details: Hippocampus
Outline: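 Primary hippocampal neurons were pretreated with compounds or NGF 30 min before oxygen–glucose deprivation; apoptosis was assayed 3 h later, including a dose titration. Three independent experiments, mean ± SD.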

Rattus norvegicus [32] = species on record: Rattus norvegicus; assay: Reversal of TrkA Y751 phosphorylation in rat hippocampal neurons at 0.5 uM after 30 mins in presence of K252a; assay type: tissue-based; details: Hippocampus
[33] = molecular target: RAC-alpha serine/threonine-protein kinase (Mus musculus) (UniProt P31750); assay: Induction of Akt phosphorylation in mouse T17 cells
Mus musculus [34] = assay: Neuroprotective effect on C57BL/6 mouse hippocampal CA3 region assessed as decrease in kainic acid-induced neuronal cell death at 2 mg/kg, sc after 5 days; assay type: functional; design: scale not given: the % may be the effect or the level left; details: route subcutaneous; outline: as §7
[35] = molecular target: NT-3 growth factor receptor (Homo sapiens) (UniProt Q16288); assay: Binding affinity to TrkC
[36] = molecular target: NT-3 growth factor receptor (Homo sapiens) (UniProt Q16288); assay: Induction of TrkC tyrosine phosphorylation in transfected HEK293 cells; assay type: cell-based
[37] = molecular target: High affinity nerve growth factor receptor (Homo sapiens) (UniProt P04629); assay: Induction of TrkA tyrosine phosphorylation in transfected HEK293 cells; assay type: cell-based
[38] = molecular target: High affinity nerve growth factor receptor (Rattus norvegicus) (UniProt P35739); assay: Induction of Akt phosphorylation in rat primary hippocampal neurons after 30 mins; assay type: tissue-based; details: Hippocampus; outline: as §3
HEK293 = assay: Stimulation of TrkA and TrkB dimerization co-transfected in HEK293 cells at 0.5 uM after 30 mins by immunoblotting analysis; assay type: cell-based; outline: as §6
Rattus norvegicus [39] = species on record: Rattus norvegicus; assay: Induction of TrkA Y751 tyrosine phosphorylation in rat hippocampal neurons at 0.5 uM after 30 mins by immunoblotting staining; assay type: tissue-based; details: Hippocampus
Rattus norvegicus [40] = species on record: Rattus norvegicus; assay: Reversal of TrkA Y490 phosphorylation in rat hippocampal neurons at 0.5 uM after 30 mins in presence of K252a; assay type: tissue-based; details: Hippocampus
[41] = molecular target: High affinity nerve growth factor receptor (Rattus norvegicus) (UniProt P35739); assay: Reversal of TrkA phosphorylation in rat hippocampal neurons at 0.5 uM after 30 mins in presence of K252a; assay type: tissue-based; details: Hippocampus
[42] = molecular target: High affinity nerve growth factor receptor (Rattus norvegicus) (UniProt P35739); assay: Induction of TrkA tyrosine phosphorylation in rat hippocampal neurons at 0.5 uM after 30 mins by immunoblotting staining; assay type: tissue-based; details: Hippocampus; outline: as §1

COC(=O)/C(C)=C\C[C@@]12OC(C)(C)C3C[C@@H](C=C4C(=O)c5c(OC)c6c(c(CC=C(C)C)c5O[C@]431)O[C@](C)(CCC=C(C)C)C=C6)C2=O
120 nM: EC50 [3]
active: Activity (SN56) | Activity (TrkB-stable [4]) | Activity (TrkB-stable [5])
inactive: Activity [1] | Activity (PC-12 [2])

CC(C)=CCC[C@]1(C)C=Cc2c(O)c3c(c(CC=C(C)C)c2O1)O[C@]12C(=C[C@@H]4CC1C(C)(C)O[C@@]2(C/C=C(/C)C(=O)O)C4O)C3=O (some centres undefined)
active: Activity (SN56) | Activity (PC-12 [2]) | Activity (TrkB-stable [4]) | Activity (TrkB-stable [5])
200 nM: EC50 [3]
inactive: Activity [1]

CC(=O)Oc1c2c(c(CC=C(C)C)c3c1C(=O)C1=C[C@@H]4CC5C(C)(C)O[C@@](C/C=C(\C)C(=O)O)(C4=O)[C@@]15O3)O[C@](C)(CCC=C(C)C)C=C2
inactive: Activity [1]
active: Activity (SN56) | Activity (TrkB-stable [4]) | Activity (TrkB-stable [5])

CC(C)=CCC[C@]1(C)C=Cc2c(O)c3c(c(CC=C(C)C)c2O1)O[C@]12C(C[C@@H]4CC1C(C)(C)O[C@@]2(C/C=C(/C)C(=O)O)C4O)C3=O (some centres undefined)
inactive: Activity [1] | Activity (T17 [6])
active: Activity (SN56) | Activity (TrkB-stable [4]) | Activity (TrkB-stable [5])

CC(C)CCC[C@]1(C)C=Cc2c(O)c3c(c(CCC(C)C)c2O1)O[C@]12C(C[C@@H]4CC1C(C)(C)O[C@@]2(CCC(C)C(=O)O)C4O)C3=O (some centres undefined)
inactive: Activity [1] | Activity (T17 [6])
active: Activity (SN56) | Activity [7] | Activity (T17 [8]) | Activity (TrkB-stable [4]) | Activity (TrkB-stable [5])

CC(C)=CCC[C@]1(C)C=Cc2c(O)c3c(c(CC=C(C)C)c2O1)O[C@]12C(=C[C@@H]4C[C@H]1C(C)(C)O[C@@]2(C/C=C(/C)C(=O)O)C4=O)C3=O [GAMBOGIC ACID]
20 nM: EC50 [3]
active: Activity (SN56) | Activity [9] | Activity [7] | Activity [11] | Activity [14] | Activity (Hippocampal neurone [16])
inactive: Activity [1] | Activity (PC-12 [2]) | Activity [12] | Activity [13] | Activity [15] | Activity (T17 [6])
85.83%: Activity (Rattus norvegicus [10])
24.41%: Activity (Rattus norvegicus [17])

CC(C)=CCC[C@]1(C)C=Cc2c(O)c3c(c(CC=C(C)C)c2O1)O[C@]12C(=C[C@@H]4CC1C(C)(C)O[C@@]2(C/C=C(/C)C(N)=O)C4=O)C3=O [GAMBOGIC AMIDE]
inactive: Activity [19] | Activity [22] | Activity [25] | Activity [26] | Activity [35] | Activity (HEK293)
6.3%: Activity (Mus musculus [23])
active: Activity [18] | Activity (SN56) | Activity [20] tde | Activity [21] | Activity [9] | Activity [1] | Activity (PC-12 [2]) | Activity (PC-12 [24]) | Activity [12] | Activity [27] | Activity [14] | Activity [28] | Activity (PC-12 [29]) Dose-dependent effect | Activity [30] | Activity (Hippocampal neurone [31]) Dose-dependent effect | Activity (Rattus norvegicus [32]) | Activity [33] | Activity [36] | Activity [37] | Activity [38] Dose-dependent effect | Activity (Rattus norvegicus [39]) | Activity (Hippocampal neurone [16]) | Activity (TrkB-stable [4]) | Activity (TrkB-stable [5]) | Activity (Rattus norvegicus [40]) | Activity [41] | Activity [42]
1.8%: Activity (Mus musculus [34])
5 nM: EC50 [3]
